Several values for one entry are separate records, joined by “and”; a condition that tells them apart may be missing. Equal entries are not always repeated.
Assays:
Fibroblast = experiment: Multiplex assay against human fibroblast; assay type: toxicity, cell-based
Procedure, shortened: (§1)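 Phenotypes for tubulin, mitochondrial mass and membrane permeability are expressed as per cents of healthy-nucleus cells. Cells were stained live at seeding with Hoechst33342, BioTracker Green Microtubule Cytoskeleton Dye, MitoTracker Red and Annexin V Alexa Fluor 680, then imaged after compound addition on a CQ1 microscope at 37°C and 5% CO2. Machine-learning gating in CellPathfinder separated Hoechst high-intensity objects from normal cells, divided normal cells by nuclear state (healthy, pyknosed, fragmented) and divided pyknosed cells into mitotic or apoptotic.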

HEK-293T = experiment: Multiplex assay against HEK293T; assay type: toxicity, cell-based; settings: human; procedure, shortened: as §1
[1] = 12 h, 1 µM, compound concentration 1 uM
[2] = 12 h, 10 µM, compound concentration 10 uM
[3] = 24 h, 1 µM, compound concentration 1 uM
[4] = 24 h, 10 µM, compound concentration 10 uM
[5] = 48 h, 1 µM, compound concentration 1 uM
[6] = 48 h, 10 µM, compound concentration 10 uM

Cc1noc(C)c1-c1cnc2c(-c3ccc(C(=O)O)cc3)cn([C@@H](C)c3ccccn3)c2c1 [PLX-51107]
Population Apoptotic (%) (Fibroblast; [1]): 4.44% and 12.9% | Population Fragmented Nuclei (%) (Fibroblast; [1]): 10.26% and 3.93% | Population Healthy Nuclei (%) (Fibroblast; [1]): 66.67% and 82.53% | Population Hoechst High Intensity Objects (%) (Fibroblast; [1]): 0% | Population Membrane Permeable-Phenotype (%) (Fibroblast; [1]): 4.62% and 1.06% | Population Mitochondria Different-Phenotype (%) (Fibroblast; [1]): 10% and 6.88% | Population Mitotic Cells (%) (Fibroblast; [1]): 95.56% and 87.1% | Population Normal (%) (Fibroblast; [1]): 100% | Population Pyknosed Nuclei (%) (Fibroblast; [1]): 23.08% and 13.54% | Population Tubulin-Different-Phenotype (%) (Fibroblast; [1]): 11.54% and 14.81% | Total Cell Count (Fibroblast; [1]): 195 and 229 | Population Apoptotic (%) (Fibroblast; [2]): 16.13% and 16.67% | Population Fragmented Nuclei (%) (Fibroblast; [2]): 6.25% and 5.33% | Population Healthy Nuclei (%) (Fibroblast; [2]): 78.85% and 82.38% | Population Hoechst High Intensity Objects (%) (Fibroblast; [2]): 0% | Population Membrane Permeable-Phenotype (%) (Fibroblast; [2]): 4.27% and 2.99% | Population Mitochondria Different-Phenotype (%) (Fibroblast; [2]): 12.8% and 10.95% | Population Mitotic Cells (%) (Fibroblast; [2]): 83.87% and 83.33% | Population Normal (%) (Fibroblast; [2]): 100% | Population Pyknosed Nuclei (%) (Fibroblast; [2]): 14.9% and 12.3% | Population Tubulin-Different-Phenotype (%) (Fibroblast; [2]): 14.63% and 21.89% | Total Cell Count (Fibroblast; [2]): 208 and 244 | Population Fragmented Nuclei (%) (Fibroblast; [3]): 8.57% and 3.9% | Population Healthy Nuclei (%) (Fibroblast; [3]): 78.1% and 88.31% | Population Hoechst High Intensity Objects (%) (Fibroblast; [3]): 0% | Population Membrane Permeable-Phenotype (%) (Fibroblast; [3]): 2.44% and 0.98% | Population Mitochondria Different-Phenotype (%) (Fibroblast; [3]): 4.88% and 3.43% | Population Mitotic Cells (%) (Fibroblast; [3]): 82.14% and 94.44% | Population Normal (%) (Fibroblast; [3]): 100% | Population Pyknosed Nuclei (%) (Fibroblast; [3]): 13.33% and 7.79% | Population Tubulin-Different-Phenotype (%) (Fibroblast; [3]): 7.32% and 10.29% | Total Cell Count (Fibroblast; [3]): 210 and 231 | Population Apoptotic (%) (Fibroblast; [4]): 20% and 14.81% | Population Fragmented Nuclei (%) (Fibroblast; [4]): 7.04% and 7.47% | Population Healthy Nuclei (%) (Fibroblast; [4]): 85.43% and 81.33% | Population Hoechst High Intensity Objects (%) (Fibroblast; [4]): 0% | Population Membrane Permeable-Phenotype (%) (Fibroblast; [4]): 3.53% and 2.04% | Population Mitochondria Different-Phenotype (%) (Fibroblast; [4]): 11.18% and 6.63% | Population Mitotic Cells (%) (Fibroblast; [4]): 80% and 85.19% | Population Normal (%) (Fibroblast; [4]): 100% | Population Pyknosed Nuclei (%) (Fibroblast; [4]): 7.54% and 11.2% | Population Tubulin-Different-Phenotype (%) (Fibroblast; [4]): 12.94% and 15.31% | Total Cell Count (Fibroblast; [4]): 199 and 241 | Population Apoptotic (%) (Fibroblast; [5]): 30% | Population Fragmented Nuclei (%) (Fibroblast; [5]): 11.06% and 8.8% | Population Healthy Nuclei (%) (Fibroblast; [5]): 84.13% and 87.2% | Population Hoechst High Intensity Objects (%) (Fibroblast; [5]): 0% | Population Membrane Permeable-Phenotype (%) (Fibroblast; [5]): 0.57% and 3.67% | Population Mitotic Cells (%) (Fibroblast; [5]): 70% | Population Normal (%) (Fibroblast; [5]): 100% | Population Pyknosed Nuclei (%) (Fibroblast; [5]): 4.81% and 4% | Population Tubulin-Different-Phenotype (%) (Fibroblast; [5]): 4.57% and 11.93% | Total Cell Count (Fibroblast; [5]): 208 and 250 | Population Apoptotic (%) (Fibroblast; [6]): 28.57% and 50% | Population Fragmented Nuclei (%) (Fibroblast; [6]): 7% and 9.25% | Population Healthy Nuclei (%) (Fibroblast; [6]): 86% and 83.7% | Population Hoechst High Intensity Objects (%) (Fibroblast; [6]): 0% | Population Membrane Permeable-Phenotype (%) (Fibroblast; [6]): 3.49% and 1.05% | Population Mitotic Cells (%) (Fibroblast; [6]): 71.43% and 50% | Population Normal (%) (Fibroblast; [6]): 100% | Population Pyknosed Nuclei (%) (Fibroblast; [6]): 7% and 7.05% | Population Tubulin-Different-Phenotype (%) (Fibroblast; [6]): 10.47% and 9.47% | Total Cell Count (Fibroblast; [6]): 200 and 227 | Population Apoptotic (%) (HEK-293T; [1]): 5.67% and 10.17% | Population Fragmented Nuclei (%) (HEK-293T; [1]): 1.66% and 3.31% | Population Hoechst High Intensity Objects (%) (HEK-293T; [1]): 0% | Population Membrane Permeable-Phenotype (%) (HEK-293T; [1]): 0% and 7.14% | Population Mitotic Cells (%) (HEK-293T; [1]): 94.33% and 89.83% | Population Normal (%) (HEK-293T; [1]): 100% | Population Pyknosed Nuclei (%) (HEK-293T; [1]): 40.33% and 78.15% | Population Tubulin-Different-Phenotype (%) (HEK-293T; [1]): 2.51% and 7.14% | Population Apoptotic (%) (HEK-293T; [2]): 13.75% and 7.84% | Population Healthy Nuclei (%) (HEK-293T; [2]): 45.95% and 25.98% | Population Hoechst High Intensity Objects (%) (HEK-293T; [2]): 0% | Population Membrane Permeable-Phenotype (%) (HEK-293T; [2]): 0% | Population Mitotic Cells (%) (HEK-293T; [2]): 86.25% and 92.16% | Population Normal (%) (HEK-293T; [2]): 100% | Population Pyknosed Nuclei (%) (HEK-293T; [2]): 51.78% and 54.45% | Population Tubulin-Different-Phenotype (%) (HEK-293T; [2]): 4.23% and 5.48% | Total Cell Count (HEK-293T; [2]): 309 and 281 | Population Apoptotic (%) (HEK-293T; [3]): 9.2% and 11.02% | Population Fragmented Nuclei (%) (HEK-293T; [3]): 1.19% and 0.87% | Population Healthy Nuclei (%) (HEK-293T; [3]): 75.73% and 43.91% | Population Hoechst High Intensity Objects (%) (HEK-293T; [3]): 0% | Population Membrane Permeable-Phenotype (%) (HEK-293T; [3]): 0% | Population Mitochondria Different-Phenotype (%) (HEK-293T; [3]): 7.18% and 2.97% | Population Mitotic Cells (%) (HEK-293T; [3]): 90.8% and 88.98% | Population Normal (%) (HEK-293T; [3]): 100% | Population Pyknosed Nuclei (%) (HEK-293T; [3]): 23.08% and 55.22% | Population Tubulin-Different-Phenotype (%) (HEK-293T; [3]): 0.7% and 3.96% | Population Apoptotic (%) (HEK-293T; [4]): 10.67% and 13.49%
